# Assay results from ChEMBL document CHEMBL1255499, “Recombinant phenotyping of cytomegalovirus UL97 kinase sequence variants for ganciclovir resistance” (Antimicrob Agents Chemother, 2010).
# Key:
# Human betaherpesvirus 5 [1] = assay: Antiviral activity against Human cytomegalovirus T3243 expressing UL97 kinase T659I mutant gene infected in human foreskin fibroblast measured 6 days post infection by SEAP reporter gene assay; format: functional, organism-based; details: Human betaherpesvirus 5, T3243, 144 h
# Summary of the method: (§1)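 Ganciclovir SEAP yield reduction. Confluent HFF (2 × 10⁵ cells/well) infected with cell-free virus stock at MOI 0.02. Inoculum removed after 1.5 h and replaced with medium containing serial 2-fold GCV dilutions, top concentration 4 to 32 μM. Supernatant SEAP read by chemiluminescent substrate at day 6. EC₅₀ is the concentration giving 50% SEAP reduction; mean and SD of ≥7 determinations over ≥4 setup dates.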
# Human betaherpesvirus 5 [2] = assay: Antiviral activity against Human cytomegalovirus T3240 expressing UL97 kinase N510S mutant gene infected in human foreskin fibroblast measured 6 days post infection by SEAP reporter gene assay; format: functional, organism-based; details: Human betaherpesvirus 5, T3240, 144 h; summary of the method: as §1
# Human betaherpesvirus 5 [3] = assay: Antiviral activity against Human cytomegalovirus T3346 expressing UL97 kinase M460T mutant gene infected in human foreskin fibroblast measured 6 days post infection by SEAP reporter gene assay; format: functional, organism-based; details: Human betaherpesvirus 5, T3346, 144 h
# Summary of the method: (§2)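 Confluent HFF (2 × 10⁵ cells/well) infected with cell-free recombinant AD169-derived SEAP-reporter CMV at MOI 0.02 for 1.5 h. Inoculum then replaced with medium holding serial 2-fold ganciclovir dilutions, top concentration 4 to 32 μM. Supernatant SEAP read by chemiluminescent substrate at day 6. EC₅₀ is the concentration giving 50% SEAP reduction, reported as mean and SD of ≥7 determinations over ≥4 setup dates.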
# Human betaherpesvirus 5 [4] = assay: Antiviral activity against Human cytomegalovirus T3184 expressing UL97 kinase L405P mutant gene infected in human foreskin fibroblast measured 6 days post infection by SEAP reporter gene assay; details: Human betaherpesvirus 5, T3184, 144 h
# Human betaherpesvirus 5 [5] = assay: Antiviral activity against Human cytomegalovirus T3258 expressing UL97 kinase A594E mutant gene infected in human foreskin fibroblast measured 6 days post infection by SEAP reporter gene assay; details: Human betaherpesvirus 5, T3258, 144 h
# Human betaherpesvirus 5 [6] = assay: Antiviral activity against Human cytomegalovirus T3252 expressing UL97 kinase A594V mutant gene infected in human foreskin fibroblast measured 6 days post infection by SEAP reporter gene assay; format: functional, organism-based; details: Human betaherpesvirus 5, T3252, 144 h; summary of the method: as §2
# Human betaherpesvirus 5 [7] = assay: Antiviral activity against Human cytomegalovirus T3329 expressing UL97 kinase C603W mutant gene infected in human foreskin fibroblast measured 6 days post infection by SEAP reporter gene assay; details: Human betaherpesvirus 5, T3329, 144 h
# Human betaherpesvirus 5 [8] = assay: Antiviral activity against Human cytomegalovirus T3099 expressing UL97 kinase H587Y mutant gene infected in human foreskin fibroblast measured 6 days post infection by SEAP reporter gene assay; details: Human betaherpesvirus 5, T3099, 144 h
# Human betaherpesvirus 5 [9] = assay: Antiviral activity against Human cytomegalovirus T3146 expressing UL97 kinase K599R mutant gene infected in human foreskin fibroblast measured 6 days post infection by SEAP reporter gene assay; details: Human betaherpesvirus 5, T3146, 144 h
# Human betaherpesvirus 5 [10] = assay: Antiviral activity against Human cytomegalovirus T3215 expressing UL97 kinase A478V mutant gene infected in human foreskin fibroblast measured 6 days post infection by SEAP reporter gene assay; details: Human betaherpesvirus 5, T3215, 144 h
# Human betaherpesvirus 5 [11] = assay: Antiviral activity against Human cytomegalovirus T2789 expressing UL97 kinase L405P mutant gene infected in human foreskin fibroblast measured 6 days post infection by SEAP reporter gene assay; details: Human betaherpesvirus 5, T2789, 144 h
# Human betaherpesvirus 5 [12] = assay: Antiviral activity against Human cytomegalovirus T3331 expressing UL97 kinase C603R mutant gene infected in human foreskin fibroblast measured 6 days post infection by SEAP reporter gene assay; format: functional, organism-based; details: Human betaherpesvirus 5, T3331, 144 h; summary of the method: as §2
# Human betaherpesvirus 5 [13] = assay: Antiviral activity against Human cytomegalovirus T3259 expressing UL97 kinase C592G mutant gene infected in human foreskin fibroblast measured 6 days post infection by SEAP reporter gene assay; format: functional, organism-based; details: Human betaherpesvirus 5, T3259, 144 h; summary of the method: as §1
# Human betaherpesvirus 5 [14] = assay: Antiviral activity against Human cytomegalovirus T3264 expressing UL97 kinase G623S mutant gene infected in human foreskin fibroblast measured 6 days post infection by SEAP reporter gene assay; format: functional, organism-based; details: Human betaherpesvirus 5, T3264, 144 h; summary of the method: as §1
# Human betaherpesvirus 5 [15] = assay: Antiviral activity against Human cytomegalovirus T3326 harboring Frt motif upstream of UL97 kinase N68D L126Q I244V mutant gene infected in human foreskin fibroblast measured 6 days post infection by SEAP reporter gene assay; details: Human betaherpesvirus 5, T3326, 144 h
# Human betaherpesvirus 5 [16] = assay: Antiviral activity against Human cytomegalovirus T3135 expressing UL97 kinase H587Y mutant gene infected in human foreskin fibroblast measured 6 days post infection by SEAP reporter gene assay; details: Human betaherpesvirus 5, T3135, 144 h
# Human betaherpesvirus 5 [17] = assay: Antiviral activity against Human cytomegalovirus T3327 expressing UL97 kinase C603S mutant gene infected in human foreskin fibroblast measured 6 days post infection by SEAP reporter gene assay; format: functional, organism-based; details: Human betaherpesvirus 5, T3327, 144 h; summary of the method: as §2
# Human betaherpesvirus 5 [18] = assay: Antiviral activity against Human cytomegalovirus T3136 expressing UL97 kinase H469Y mutant gene infected in human foreskin fibroblast measured 6 days post infection by SEAP reporter gene assay; format: functional, organism-based; details: Human betaherpesvirus 5, T3136, 144 h; summary of the method: as §1
# Human betaherpesvirus 5 [19] = assay: Antiviral activity against Human cytomegalovirus T3041 expressing UL97 kinase L600I mutant gene infected in human foreskin fibroblast measured 6 days post infection by SEAP reporter gene assay; format: functional, organism-based; details: Human betaherpesvirus 5, T3041, 144 h; summary of the method: as §2
# Human betaherpesvirus 5 [20] = assay: Antiviral activity against Human cytomegalovirus T3239 expressing UL97 kinase V665I mutant gene infected in human foreskin fibroblast measured 6 days post infection by SEAP reporter gene assay; details: Human betaherpesvirus 5, T3239, 144 h
# Human betaherpesvirus 5 [21] = assay: Antiviral activity against Human cytomegalovirus T3216 expressing UL97 kinase A588V mutant gene infected in human foreskin fibroblast measured 6 days post infection by SEAP reporter gene assay; details: Human betaherpesvirus 5, T3216, 144 h
# Human betaherpesvirus 5 [22] = assay: Antiviral activity against Human cytomegalovirus T3244 expressing UL97 kinase A588V mutant gene infected in human foreskin fibroblast measured 6 days post infection by SEAP reporter gene assay; details: Human betaherpesvirus 5, T3244, 144 h
# Human betaherpesvirus 5 [23] = assay: Antiviral activity against Human cytomegalovirus T3185 harboring Frt motif upstream of UL97 gene and expressing UL97 kinase H587Y mutant gene infected in human foreskin fibroblast measured 6 days post infection by SEAP reporter gene assay; details: Human betaherpesvirus 5, T3185, 144 h
# Human betaherpesvirus 5 [24] = assay: Antiviral activity against Human cytomegalovirus T3130 expressing UL97 kinase V665I mutant gene infected in human foreskin fibroblast measured 6 days post infection by SEAP reporter gene assay; details: Human betaherpesvirus 5, T3130, 144 h
# Human betaherpesvirus 5 [25] = assay: Antiviral activity against Human cytomegalovirus T2233 expressing UL97 kinase H587Y mutant gene infected in human foreskin fibroblast measured 6 days post infection by SEAP reporter gene assay; details: Human betaherpesvirus 5, T2233, 144 h
# Human betaherpesvirus 5 [26] = assay: Antiviral activity against Human cytomegalovirus T3242 expressing UL97 kinase A478V mutant gene infected in human foreskin fibroblast measured 6 days post infection by SEAP reporter gene assay; details: Human betaherpesvirus 5, T3242, 144 h
# Human betaherpesvirus 5 [27] = assay: Antiviral activity against Human cytomegalovirus T2258 expressing UL97 kinase C592G mutant gene infected in human foreskin fibroblast measured 6 days post infection by SEAP reporter gene assay; format: functional, organism-based; details: Human betaherpesvirus 5, T2258, 144 h; summary of the method: as §2
# Human betaherpesvirus 5 [28] = assay: Antiviral activity against Human cytomegalovirus T2259 expressing UL97 kinase M460V mutant gene infected in human foreskin fibroblast measured 6 days post infection by SEAP reporter gene assay; format: functional, organism-based; details: Human betaherpesvirus 5, T2259, 144 h; summary of the method: as §2
# Human betaherpesvirus 5 [29] = assay: Antiviral activity against Human cytomegalovirus T3257 expressing UL97 kinase V466M mutant gene infected in human foreskin fibroblast measured 6 days post infection by SEAP reporter gene assay; details: Human betaherpesvirus 5, T3257, 144 h
# Human betaherpesvirus 5 [30] = assay: Antiviral activity against Human cytomegalovirus T3261 harboring Frt motif upstream of UL97 kinase infected in human foreskin fibroblast measured 6 days post infection by SEAP reporter gene assay; details: Human betaherpesvirus 5, T3261, 144 h
# Human betaherpesvirus 5 [31] = assay: Antiviral activity against Human cytomegalovirus T3253 expressing UL97 kinase K599R mutant gene infected in human foreskin fibroblast measured 6 days post infection by SEAP reporter gene assay; details: Human betaherpesvirus 5, T3253, 144 h
# Human betaherpesvirus 5 [32] = assay: Antiviral activity against Human cytomegalovirus T2211 expressing UL97 kinase H587Y mutant gene infected in human foreskin fibroblast measured 6 days post infection by SEAP reporter gene assay; details: Human betaherpesvirus 5, T2211, 144 h
# Human betaherpesvirus 5 [33] = assay: Antiviral activity against Human cytomegalovirus T2255 expressing UL97 kinase A594V mutant gene infected in human foreskin fibroblast measured 6 days post infection by SEAP reporter gene assay; format: functional, organism-based; details: Human betaherpesvirus 5, T2255, 144 h; summary of the method: as §2
# Human betaherpesvirus 5 [34] = assay: Antiviral activity against Human cytomegalovirus T2924 expressing UL97 kinase H469Y mutant gene infected in human foreskin fibroblast measured 6 days post infection by SEAP reporter gene assay; format: functional, organism-based; details: Human betaherpesvirus 5, T2924, 144 h; summary of the method: as §2
compound,measurement,setting,value
Nc1nc2c(ncn2COC(CO)CO)c(=O)[nH]1 [GANCICLOVIR],EC50,Human betaherpesvirus 5 [1],1260 nM
same,EC50,Human betaherpesvirus 5 [2],1140 nM
same,EC50,Human betaherpesvirus 5 [3],9240 nM
same,EC50,Human betaherpesvirus 5 [4],2760 nM
same,EC50,Human betaherpesvirus 5 [5],2980 nM
same,EC50,Human betaherpesvirus 5 [6],8480 nM
same,EC50,Human betaherpesvirus 5 [7],7810 nM
same,EC50,Human betaherpesvirus 5 [8],1020 nM
same,EC50,Human betaherpesvirus 5 [9],940 nM
same,EC50,Human betaherpesvirus 5 [10],950 nM
same,EC50,Human betaherpesvirus 5 [11],3020 nM
same,EC50,Human betaherpesvirus 5 [12],8180 nM
same,EC50,Human betaherpesvirus 5 [13],3000 nM
same,EC50,Human betaherpesvirus 5 [14],1130 nM
same,EC50,Human betaherpesvirus 5 [15],1090 nM
same,EC50,Human betaherpesvirus 5 [16],1000 nM
same,EC50,Human betaherpesvirus 5 [17],1850 nM
same,EC50,Human betaherpesvirus 5 [18],1050 nM
same,EC50,Human betaherpesvirus 5 [19],1500 nM
same,EC50,Human betaherpesvirus 5 [20],1060 nM
same,EC50,Human betaherpesvirus 5 [21],1230 nM
same,EC50,Human betaherpesvirus 5 [22],990 nM
same,EC50,Human betaherpesvirus 5 [23],960 nM
same,EC50,Human betaherpesvirus 5 [24],1220 nM
same,EC50,Human betaherpesvirus 5 [25],1110 nM
same,EC50,Human betaherpesvirus 5 [26],770 nM
same,EC50,Human betaherpesvirus 5 [27],3360 nM
same,EC50,Human betaherpesvirus 5 [28],8520 nM
same,EC50,Human betaherpesvirus 5 [29],1240 nM
same,EC50,Human betaherpesvirus 5 [30],990 nM
same,EC50,Human betaherpesvirus 5 [31],1230 nM
same,EC50,Human betaherpesvirus 5 [32],1100 nM
same,EC50,Human betaherpesvirus 5 [33],9240 nM
same,EC50,Human betaherpesvirus 5 [34],1330 nM
